From ChEMBL document CHEMBL1158631, “Discovery of novel 1-phenyl-cycloalkane carbamides as potent and selective influenza fusion inhibitors” (Bioorg Med Chem Lett, 2010) come the findings set out here.

pEC50, pIC50: −log10 of the molar value.

A short description of data set [1]: Antiviral activity against Influenza A virus (A/Weiss/43 (H1N1)) infected in MDCK cells assessed as inhibition of virus-induced cytopathic effect. The data set is classed as functional, organism-based, Influenza A virus (A/Weiss/1943(H1N1)). The procedure, abridged:
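MDCK cells infected with influenza A/Weiss/43 (H1N1). Compounds were titrated at multiple doses after a primary single-dose screen. The read-out was protection from viral cytopathic effect, and EC50 is the concentration inhibiting 50% of cytopathic effect. Values are means of triplicate or of at least duplicate experiments.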
A general note: Damage to the host cells serves as the signal in cytopathic effect assays.

A short description of data set [2]: Cytotoxicity against MDCK cells. Conditions: dog; call rule not given here. The format is cell-based, Canis lupus familiaris. In a few lines: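 Uninfected MDCK cells were exposed to compounds. CC50 is the concentration inhibiting 50% of MDCK cell growth relative to control.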
Data set [3] in a line: Toxicity assessed as haemolysis in chicken RBC. The data set is classed as cell-based, Gallus gallus, Erythrocyte. The conditions noted are these: for pIC50: Gallus gallus, Erythrocyte, read-out: IC50.

Usually pEC50 stands for the EC50 on a negative log10 scale, so that one unit is a factor of ten. The CC50 is the concentration that lowers cell viability or growth by half. High values mean better tolerance by the cells, low ones harm at low concentration. As usually defined, the pIC50 is the negative decadic logarithm of the IC50, by convention in mol/L. For `COC(=O)[C@@]1(C)CCC[C@]2(C)c3cc(OC)ccc3C(=O)C[C@@H]12`, the pEC50 in data set [1] is 6.05. Also, the half-maximal cytotoxic concentration (CC50) in data set [2] amounted to 67 µM. The negative-log IC50 (pIC50) in data set [3] is 5.49.

With `CN(C(=O)C1(c2ccccc2)CCCC1)c1cccc(C#N)c1`, the pEC50 in data set [1] was 6.14. Half-maximal cytotoxicity in data set [2] (CC50) was put at 56 µM.

With `CN(C(=O)C1(c2ccccc2)CCCC1)c1cccnc1`, the pEC50 in data set [1] is 4.79. The same compound gave a CC50 in data set [2] greater than 100 µM.

Consider `CN(C(=O)C1(c2ccc(Cl)cc2)CCC1)c1ccccc1`, for which the pEC50 in data set [1] was 6.57. In data set [2], this compound returned a 50% cytotoxic concentration (CC50) of 24 µM.

With `CN(C(=O)C1(c2ccc(Cl)cc2)CCCCC1)c1ccccc1`, in data set [1], the pEC50 is less than 5.00. In data set [2], this compound displayed a CC50 of 7.4 µM.

With `CN(C(=O)C1(c2ccc(Cl)cc2)CCCC1)c1ccccc1`, the pEC50 in data set [1] was 6.72. The compound also yielded a CC50 in data set [2] of 21 µM.

As for `CN(C(=O)C1(c2ccccc2)CCCC1)c1cccc(Cl)c1`, in data set [1], the pEC50 was 6.34. Moreover, it took 17 µM to reach half-maximal cytotoxicity in data set [2] (CC50).

On to `CN(C(=O)C1(c2ccccc2)CCCC1)C1CCCCC1`, for which, in data set [1], the pEC50 was 6.35. The same compound had a CC50 in data set [2] of 21 µM.

In the case of `CN(C(=O)C1(c2ccccc2)CCCC1)c1ccc(C#N)cc1`, the pEC50 in data set [1] is 7.01. In data set [2], this compound yielded a CC50 greater than 100 µM.

For `COc1ccc(C2(C(=O)N(C)c3ccccc3)CCCC2)cc1`, in data set [1], the pEC50 was 6.12. This compound also yielded a CC50 in data set [2] of 69 µM.

In the case of `CN(C(=O)C1(c2ccccc2)CCCC1)c1ccc(C(F)(F)F)cc1`, the pEC50 in data set [1] is 5.67. In data set [2], the CC50 stood at 21 µM.

On to `O=C(N1CCCc2ccccc21)C1(c2ccccc2)CCCC1`, for which the pEC50 in data set [1] is less than 4.00. Besides, the midpoint of cytotoxicity in data set [2], the CC50, lay at 24 µM.

In the case of `O=C(Nc1ccccc1)C1(c2ccccc2)CCCC1`, in data set [1], the pEC50 is less than 4.00. In data set [2], this compound gave a CC50 greater than 100 µM.

As to `CN(C(=O)C1(c2ccccc2)CCCC1)c1ccccc1`, the pEC50 in data set [1] is 6.62. In data set [2], this compound registered a 50% cytotoxic concentration (CC50) of 52 µM.

In the case of `CCN(C(=O)C1(c2ccccc2)CCCC1)c1ccccc1`, the pEC50 in data set [1] was 6.59. Further, half-maximal cytotoxicity in data set [2] (CC50) was put at 56 µM.

For `O=C(N(CCO)c1ccccc1)C1(c2ccccc2)CCCC1`, the pEC50 in data set [1] is 6.24. This compound also yielded a CC50 in data set [2] of 79 µM.

Consider `CN(C(=O)C1(c2cccc(C(F)(F)F)c2)CCCC1)c1ccccc1`, for which, in data set [1], the pEC50 was 5.65. This compound showed a CC50 in data set [2] of 20 µM.

For `CN(C(=O)C1(c2ccccc2)CCCC1)c1ccc(Cl)cc1`, the pEC50 in data set [1] is 7.10. In data set [2], this compound registered a CC50 of 20 µM.

On to `CN(C(=O)C1(c2ccc(Cl)cc2)CC1)c1ccccc1`, for which, in data set [1], the pEC50 was 5.73. In addition, the CC50 in data set [2] came to 49 µM.

Turning to `O=C(N1CCCCC1)C1(c2ccccc2)CCCC1`, the negative logarithm of the EC50 (pEC50) in data set [1] was 5.68. The same compound displayed a CC50 in data set [2] greater than 100 µM. The pIC50 in data set [3] is 5.66.

Consider `O=C(N1CCOCC1)C1(c2ccccc2)CCCC1`, for which the pEC50 in data set [1] is 4.55. In data set [2], the CC50 was greater than 100 µM. Also, the IC50 entry in data set [3] (erythrocyte) is on record as “Not Active”.

For `CN(C(=O)C1(c2ccccc2)CCCC1)c1ccccc1Cl`, in data set [1], the pEC50 was 6.74. Moreover, in data set [2], the midpoint of cytotoxicity, the CC50, lay at 23 µM.

For `CC1(C)C[C@H](O)C[C@](C)(CNC(=O)c2cc(Cl)ccc2O)C1`, the pEC50 in data set [1] was 7.22. Besides, the cytotoxic concentration (CC50) in data set [2] is greater than 50 µM. Moreover, in data set [3], the negative logarithm of the IC50 (pIC50) is 6.28.
